Results taken from ChEMBL document CHEMBL1149148, “Synthesis and structure-activity relationships of novel 7-substituted 1,4-dihydro-4-oxo-1-(2-thiazolyl)-1,8-naphthyridine-3-carboxylic acids as antitumor agents. Part 2” (J Med Chem, 2004).
≈ marks a conversion by molar mass, not a printed value.

Tests used:
Mus musculus [1] = assay: Ratio of median survival time of treated mice (T) to that of median survival time of controls (C) in mice infected with p388 cells (in vivo) at a dose of 3.13 mg/kg; type: functional
Summary of the method: (§1)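 BDF1 mice implanted ip with 0.1 mL diluted ascites fluid carrying 10⁶ P388 leukemia cells. Dosing ip on days 1 and 5 after implantation. Test compounds were suspended in 0.4% CMC, and reference drugs were dissolved and diluted in distilled water. Seven mice per group. T/C (%) = median survival time of treated group / median survival time of control group × 100.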

[2] = Solubility at pH 7.2; type: physicochemical; settings: buffer
Summary of the method: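 Water solubility measured in pH 7.2 phosphate buffer, reported in mg/mL.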

Mus musculus [3] = assay: Ratio of median survival time of treated mice (T) to that of median survival time of controls (C) in mice infected with p388 cells (in vivo) at a dose of 12.5 mg/kg; type: functional; summary of the method: as §1
P388 = assay: Cytotoxic activity against murine P388 leukemia cells; type: functional, cell-based; settings: Mus musculus
Mus musculus [4] = assay: Ratio of median survival time of treated mice (T) to that of median survival time of controls (C) in mice infected with p388 cells (in vivo) at a dose of 50 mg/kg; type: functional; summary of the method: as §1
Mus musculus [5] = assay: Ratio of median survival time of treated mice (T) to that of median survival time of controls (C) in mice infected with p388 cells (in vivo) at a dose of 1.56 mg/kg; type: functional; summary of the method: as §1
Mus musculus [6] = assay: Ratio of median survival time of treated mice (T) to that of median survival time of controls (C) in mice infected with p388 cells (in vivo) at a dose of 6.25 mg/kg; type: functional; summary of the method: as §1
Mus musculus [7] = assay: Ratio of median survival time of treated mice (T) to that of median survival time of controls (C) in mice infected with p388 cells (in vivo) at a dose of 25 mg/kg; type: functional; summary of the method: as §1
Mus musculus [8] = assay: Ratio of median survival time of treated mice (T) to that of median survival time of controls (C) in mice infected with p388 cells (in vivo) at a dose of 0.78 mg/kg; type: functional; summary of the method: as §1
SCaBER = assay: Cytotoxic activity against human tumor SCaBER bladder cells; type: functional, cell-based
Summary of the method: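 SCaBER cells maintained in EMEM with 10% FBS and nonessential amino acids. Seeded at (1-2) × 10⁴ cells/mL, 24 h preincubation, then 72 h compound exposure at various concentrations at 37 °C in 5% CO₂. MTT (5 mg/mL) for 4 h, then DMSO, read at 570/690 nm. IC50 is 50% absorbance drop vs control. At least two independent experiments averaged.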

SBC-3 = assay: Cytotoxic activity against human tumor SBC-3 lung cells; type: functional, cell-based
Summary of the method: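 SBC-3 cells cultured in RPMI 1640 plus 10% FBS. Plated at (1-2) × 10⁴ cells/mL, preincubated 24 h, then compound at various concentrations for 72 h at 37 °C in 5% CO₂. MTT solution (5 mg/mL) for 4 h, DMSO solubilization, absorbance 570 nm with 690 nm reference. IC50 is the dose halving absorbance vs control. Mean of at least two independent runs.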

PANC-1 = assay: Cytotoxic activity against human tumor PANC-1 pancreas cells; type: functional, cell-based
Summary of the method: (§2)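 Hs746T and PANC-1 cells kept in Dulbecco's modified Eagle's medium with 10% FBS. Seeded at (1-2) × 10⁴ cells/mL, 24 h preincubation, then graded compound concentrations for 72 h at 37 °C in 5% CO₂. MTT (5 mg/mL solution) added for 4 h, formazan taken up in DMSO, read at 570/690 nm. IC50 is 50% absorbance reduction relative to control. At least two independent experiments averaged.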

Hs746T = assay: Cytotoxic activity against human tumor Hs 746.T stomach cells; type: functional, cell-based; summary of the method: as §2
HL-60 = assay: Cytotoxic activity against human tumor HL-60 leukemia cells; type: functional, cell-based
Summary of the method: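 HL-60 cells grown in RPMI 1640 with 20% FBS. Seeded at (1-2) × 10⁴ cells/mL, preincubated 24 h, then exposed to a range of compound concentrations for 72 h at 37 °C in 5% CO₂. Read by MTT (5 mg/mL solution, 4 h), formazan dissolved in DMSO, absorbance 570 nm/690 nm. IC50 is the concentration giving 50% absorbance reduction vs control. Mean of at least two independent experiments.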

SK-OV-3 = assay: Cytotoxic activity against human tumor SK-OV-3 ovary cells; type: functional, cell-based; settings: SK-OV-3, Female gonad
Summary of the method: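 SKOV3 cells grown in RPMI 1640 with 10% heat-inactivated FBS. Cells at (1-2) × 10⁴ cells/mL, preincubated 24 h, treated with graded concentrations for 72 h at 37 °C in 5% CO₂. MTT readout (5 mg/mL, 4 h), formazan in DMSO, absorbance 570 nm/690 nm. IC50 is the concentration for 50% absorbance reduction vs control. Mean of at least two independent experiments.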

Which T/C (Mus musculus [1]) does the source give for `CO[C@H]1CN(c2ccc3c(=O)c(C(=O)O)cn(-c4nccs4)c3n2)C[C@@H]1N.Cl` here?
The T/C was 163%.

And the solubility [2]?
Its solubility is 0.047 mg/mL.

What about the T/C (Mus musculus [3]) of the same molecule?
Its T/C is 238%.

And the IC50 (P388)?
Its IC50 is 0.018 µg/mL.

And the T/C (Mus musculus [4])?
Its T/C is 338%.

What does the source list for `CN[C@@H]1CN(c2ccc3c(=O)c(C(=O)O)cn(-c4nccs4)c3n2)C[C@H]1OC.Cl`?
T/C (Mus musculus [1]): 163%; solubility [2]: 19.8 mg/mL; T/C (Mus musculus [5]): 125%; T/C (Mus musculus [6]): 188%; T/C (Mus musculus [3]): 238%; IC50 (P388): 0.021 µg/mL; T/C (Mus musculus [7]): 300%; T/C (Mus musculus [8]): 125%

For `Cl.O=C(O)c1cn(-c2nccs2)c2nc(N3C[C@@H]4CCCN[C@@H]4C3)ccc2c1=O`, which IC50 (P388) is on record?
The IC50 was 0.017 µg/mL.

Which T/C (Mus musculus [1]) does the source give for `COc1cc([C@@H]2c3cc4c(cc3[C@@H](O[C@@H]3O[C@@H]5CO[C@@H](C)O[C@H]5[C@H](O)[C@H]3O)[C@H]3COC(=O)[C@H]23)OCO4)cc(OC)c1O` [ETOPOSIDE] here?
Its T/C is 175%.

What about the T/C (Mus musculus [5]) of the same molecule?
Its T/C is 150%.

And the IC50 (SCaBER)?
The IC50 was 0.276 µg/mL (≈ 0.469 µM).

And the IC50 (SBC-3)?
The IC50 was 0.0676 µg/mL (≈ 0.115 µM).

What about the IC50 (PANC-1) of the same molecule?
The IC50 was 1.6 µg/mL (≈ 2.72 µM).

What about the T/C (Mus musculus [6]) of the same molecule?
Its T/C is 200%.

What about the T/C (Mus musculus [3]) of the same molecule?
The T/C was 250%.

And the IC50 (Hs746T)?
Its IC50 is 3.29 µg/mL (≈ 5.59 µM).

And the IC50 (HL-60)?
Its IC50 is 0.15 µg/mL (≈ 0.255 µM).

And the IC50 (SK-OV-3)?
Its IC50 is 1.06 µg/mL (≈ 1.8 µM).

And the T/C (Mus musculus [7])?
Its T/C is greater than 375%.

What about the T/C (Mus musculus [8]) of the same molecule?
The T/C was 138%.

What about the T/C (Mus musculus [4]) of the same molecule?
Its T/C is greater than 375%.

With `Cl.O=C(O)c1cn(-c2nccs2)c2nc(N3CCc4ccccc4C3)ccc2c1=O` as the molecule, how does the IC50 (P388) read?
Its IC50 is greater than 10 µg/mL.

Which results are given for `CNC1CCN(c2ccc3c(=O)c(C(=O)O)cn(-c4nccs4)c3n2)C1.Cl` (stereo unspecified)?
T/C (Mus musculus [1]): 200%; solubility [2]: 0.008 mg/mL; T/C (Mus musculus [3]): 300%; IC50 (P388): 0.01 µg/mL; T/C (Mus musculus [4]): >375%

With `CN[C@H]1CN(c2ccc3c(=O)c(C(=O)O)cn(-c4nccs4)c3n2)C[C@H]1OC.Cl` as the molecule, how does the IC50 (P388) read?
Its IC50 is 0.02 µg/mL.

Which IC50 (P388) does the source give for `Cl.Nc1cc(N2CCC(N)C2)nc2c1c(=O)c(C(=O)O)cn2-c1nccs1` (stereo unspecified) here?
Its IC50 is 0.0081 µg/mL.

Which IC50 (P388) does the source give for `O=C(O)c1cn(-c2nccs2)c2nc(-c3ccccc3)ccc2c1=O` here?
The IC50 was 6.33 µg/mL (≈ 18.1 µM).

With `C[C@H]1CN(c2ccc3c(=O)c(C(=O)O)cn(-c4nccs4)c3n2)C[C@]1(C)N.Cl` as the molecule, how does the IC50 (P388) read?
Its IC50 is 0.02 µg/mL.

Which IC50 (P388) does the source give for `Cl.N[C@H]1CN(c2ccc3c(=O)c(C(=O)O)cn(-c4nccs4)c3n2)C[C@@H]1CCl` here?
Its IC50 is 0.024 µg/mL.

For `CNC1CN(c2ccc3c(=O)c(C(=O)O)cn(-c4nccs4)c3n2)C1.Cl`, which IC50 (P388) is on record?
The IC50 was 0.024 µg/mL.

With `CCN[C@H]1CN(c2ccc3c(=O)c(C(=O)O)cn(-c4nccs4)c3n2)C[C@@H]1OC.Cl` as the molecule, how does the IC50 (P388) read?
Its IC50 is 0.025 µg/mL.

With `Cl.O=C(O)c1cn(-c2nccs2)c2nc(N3CCOCC3)ccc2c1=O` as the molecule, how does the IC50 (P388) read?
The IC50 was 0.12 µg/mL.

Which IC50 (P388) does the source give for `Cl.Nc1cc2c(=O)c(C(=O)O)cn(-c3nccs3)c2nc1N1CCC(N)C1` (stereo unspecified) here?
Its IC50 is 1.01 µg/mL.

For `CN[C@H]1CN(c2ccc3c(=O)c(C(=O)O)cn(-c4nccs4)c3n2)C[C@@H]1OC.Cl` [listing 1 of 2 here], which T/C (Mus musculus [1]) is on record?
The T/C was 200%.

And the solubility [2]?
The solubility was 20.1 mg/mL.

And the T/C (Mus musculus [6])?
The T/C was 225%.

What about the T/C (Mus musculus [3]) of the same molecule?
Its T/C is 250%.

And the IC50 (P388)?
Its IC50 is 0.01 µg/mL.

What about the T/C (Mus musculus [7]) of the same molecule?
The T/C was 300%.

What about the T/C (Mus musculus [8]) of the same molecule?
The T/C was 150%.

What about the T/C (Mus musculus [4]) of the same molecule?
The T/C was greater than 375%.

With `CN[C@H]1CN(c2ccc3c(=O)c(C(=O)O)cn(-c4nccs4)c3n2)C[C@@H]1OC.Cl` [listing 2 of 2 here] as the molecule, how does the T/C (Mus musculus [1]) read?
Its T/C is 225%.

And the solubility [2]?
The solubility was 23.7 mg/mL.

What about the T/C (Mus musculus [5]) of the same molecule?
Its T/C is 188%.

What about the T/C (Mus musculus [6]) of the same molecule?
The T/C was 275%.

And the T/C (Mus musculus [3])?
The T/C was greater than 375%.

What about the IC50 (P388) of the same molecule?
Its IC50 is 0.0075 µg/mL.

And the T/C (Mus musculus [7])?
Its T/C is greater than 375%.

What about the T/C (Mus musculus [8]) of the same molecule?
The T/C was 150%.

With `CNC1CCCN(c2ccc3c(=O)c(C(=O)O)cn(-c4nccs4)c3n2)C1.Cl` (stereo unspecified) as the molecule, how does the IC50 (P388) read?
The IC50 was 0.52 µg/mL.

Which IC50 (P388) does the source give for `Cc1cc(-c2ccc3c(=O)c(C(=O)O)cn(-c4nccs4)c3n2)cc(C)n1` here?
Its IC50 is 7.37 µg/mL (≈ 19.5 µM).

With `CC1CC(N)CN1c1ccc2c(=O)c(C(=O)O)cn(-c3nccs3)c2n1.Cl` (stereo unspecified) as the molecule, how does the IC50 (P388) read?
The IC50 was 0.11 µg/mL.

With CISPLATIN as the molecule, how does the T/C (Mus musculus [1]) read?
The T/C was 239%.

And the T/C (Mus musculus [5])?
The T/C was 186%.

What about the T/C (Mus musculus [6]) of the same molecule?
The T/C was 290%.

And the T/C (Mus musculus [8])?
Its T/C is 154%.

For `CN[C@H]1CN(c2ccc3c(=O)c(C(=O)O)cn(-c4nccs4)c3n2)C[C@@H]1SC.Cl`, which IC50 (P388) is on record?
The IC50 was 0.02 µg/mL.
